# Data published in PubChem BioAssay.
# The source made the active and inactive calls.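 How the source made its calls, unless noted: active means potentiation averaged over duplicate wells exceeding buffer-only control mean by more than 3 SD; inactive means the rest.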
# Molecular target: Potassium voltage-gated channel subfamily KQT member 1 (Homo sapiens) (UniProt P51787)
# Experiment: enhancement of KCNQ1 channel thallium flux – FluxOR thallium flux, CHO cells, duplicates, confirmation (AID 493007);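 on outcome: cells depolarized by a potassium plus thallium sulfate stimulus after compound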;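 on potentiation: 0% = buffer-only wells and 100% = R-L3 activator control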
# Details: KCNQ1 cell line, FluxOR thallium flux fluorescence, at 10 µM; active compounds read high, % of reference activator effect, buffer zero
# In short: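 material = CHO cells stably expressing the KCNQ1 potassium channel | repeats = duplicate wells per compound | measure = percent activation between buffer and R-L3 responses | signal = FluxOR thallium-flux fluorescence, kinetic read | schedule = FluxOR dye loading 90 min, compound exposure 20 min, room temperature | control set = buffer and R-L3 controls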
# Chain of Potassium voltage-gated channel subfamily KQT member 1 (Homo sapiens) (P51787 whole entry, looked up): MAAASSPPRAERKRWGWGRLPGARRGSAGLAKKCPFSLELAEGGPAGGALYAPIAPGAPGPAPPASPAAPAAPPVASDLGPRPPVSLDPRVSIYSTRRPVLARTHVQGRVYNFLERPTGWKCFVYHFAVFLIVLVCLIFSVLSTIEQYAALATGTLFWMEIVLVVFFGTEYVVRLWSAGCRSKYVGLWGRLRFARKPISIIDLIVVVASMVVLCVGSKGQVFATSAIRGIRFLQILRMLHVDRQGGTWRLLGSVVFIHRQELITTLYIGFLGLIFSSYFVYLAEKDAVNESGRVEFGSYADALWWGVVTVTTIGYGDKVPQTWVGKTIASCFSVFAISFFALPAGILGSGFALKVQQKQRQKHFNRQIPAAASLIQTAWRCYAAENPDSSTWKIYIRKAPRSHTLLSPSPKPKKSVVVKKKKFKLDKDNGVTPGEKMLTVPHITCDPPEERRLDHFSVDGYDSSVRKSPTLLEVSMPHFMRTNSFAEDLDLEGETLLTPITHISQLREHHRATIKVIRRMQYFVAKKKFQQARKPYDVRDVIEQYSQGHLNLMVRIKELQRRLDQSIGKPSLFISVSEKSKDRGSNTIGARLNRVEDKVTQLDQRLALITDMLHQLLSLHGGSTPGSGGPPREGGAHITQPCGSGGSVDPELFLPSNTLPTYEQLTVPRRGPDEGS
SMILES,outcome,potentiation
CCOc1ccccc1NC1=C(Cl)C(=O)N(c2ccccc2)C1=O,inactive,
C=CCNC(=S)NNC(=O)COc1c(Cl)cc(Cl)cc1Cl,inactive,
CC(C)COc1ccc(-c2nn(-c3ccccc3)cc2/C=C2/SC(=S)N(CC(=O)O)C2=O)cc1,inactive,
Cc1ccc(C(=O)C2=C(O)C(=O)N(CCCN3CCOCC3)C23C(=O)N(C)c2ccccc23)o1 (configuration not stated),inactive,
Cc1ccc(C(=O)CC(=O)c2ccc(C)cc2O)cc1,inactive,
O=[N+]([O-])c1ccc(C(O)C(CO)NC(=S)Nc2ccccc2)cc1 (configuration not stated),inactive,
CSc1cccc(NC(=O)CN2C(=O)c3ccccc3S2(=O)=O)c1,inactive,
O=C(CCSc1ccccc1)Nc1ccc(S(=O)(=O)Nc2ncccn2)cc1,inactive,
Cc1cccc(N(CC(=O)NC2CCCC2)C(=O)c2csnn2)c1C,inactive,
CCc1ccc(NC(=O)C2CCN(C(=O)[C@@H]3Cc4ccccc4CN3)CC2)cc1,inactive,
S=c1[nH]c2ccccc2c2ccccc12,inactive,
Cc1cc(N2CCOCC2)nc(SCC(=O)c2ccc(Cl)cc2)n1,inactive,
Cn1c(N/N=C/c2cccs2)cc(=O)n(C)c1=O,inactive,
COC(=O)c1ccc(CNC(=O)CSc2nc3sc(C)c(C)c3c(=O)n2C)o1,,89.5% (active)
COC(=O)C1CCN(C(=O)Nc2ccc(OC)cc2)CC1,,33% (active)
COCC(=O)NC1CC2CCC(C1)N2C(=S)Nc1ccccc1C(=O)OC (configuration not stated),inactive,
CN(C)CCCNc1cc(-c2ccccc2)nc2cc(-c3cccc(F)c3)nn12,,57% (active)
CC(=O)n1cc(N(C(=O)CCl)c2ccc(C)cc2)c2ccccc21,inactive,
CC(C)(C)c1ccc(CN2N=Nc3ccccc3S2(=O)=O)cc1,inactive,
CCCCNC(=O)CNC(=O)c1nn(-c2ccc(OC)cc2OC)c(=O)c2ccccc12,inactive,
N=C1/C(=C\c2ccc(-c3cccc(Cl)c3)o2)C(=O)N=C2SC=C(c3ccccc3)N12,,29% (active)
CN(Cc1cccnc1)C(=O)Cc1ccc(NS(=O)(=O)c2cccc(C(F)(F)F)c2)cc1,inactive,

# Molecular target: Potassium voltage-gated channel subfamily KQT member 2 (Rattus norvegicus) (UniProt O88943)
# Sequence (O88943 whole entry, looked up): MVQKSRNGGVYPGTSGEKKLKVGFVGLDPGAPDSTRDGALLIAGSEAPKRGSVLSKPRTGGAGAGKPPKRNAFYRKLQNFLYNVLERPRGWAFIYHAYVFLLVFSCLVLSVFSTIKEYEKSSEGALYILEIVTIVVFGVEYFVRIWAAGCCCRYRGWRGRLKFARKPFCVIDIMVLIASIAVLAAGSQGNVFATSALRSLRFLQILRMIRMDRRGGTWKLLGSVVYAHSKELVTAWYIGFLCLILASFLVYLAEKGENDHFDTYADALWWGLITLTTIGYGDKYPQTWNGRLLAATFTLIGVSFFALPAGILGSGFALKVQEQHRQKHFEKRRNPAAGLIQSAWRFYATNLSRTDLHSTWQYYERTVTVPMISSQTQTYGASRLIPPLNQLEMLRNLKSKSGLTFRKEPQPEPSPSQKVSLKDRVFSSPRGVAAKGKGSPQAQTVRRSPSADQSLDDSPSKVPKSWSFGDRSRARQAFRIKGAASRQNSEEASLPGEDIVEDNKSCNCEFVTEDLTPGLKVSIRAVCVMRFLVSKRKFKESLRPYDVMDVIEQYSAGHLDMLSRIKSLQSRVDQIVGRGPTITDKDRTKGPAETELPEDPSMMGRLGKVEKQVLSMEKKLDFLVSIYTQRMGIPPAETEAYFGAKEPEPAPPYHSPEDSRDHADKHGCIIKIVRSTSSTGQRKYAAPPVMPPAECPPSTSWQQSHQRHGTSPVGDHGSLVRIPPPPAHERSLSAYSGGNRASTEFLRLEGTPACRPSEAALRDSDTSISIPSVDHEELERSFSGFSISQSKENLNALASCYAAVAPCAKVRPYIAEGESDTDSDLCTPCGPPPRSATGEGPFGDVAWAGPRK
# Experiment: KCNQ2 thallium flux enhancement – KCNQ2-CHO-K1 cells, selectivity assay for KCNQ1 potentiator project (AID 493009;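 active means mean duplicate potentiation above the buffer control mean plus 5 SD of buffer wells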;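 further: assay conditions were tuned for KCNQ1 rather than KCNQ2 modulators; signal is max minus min fluorescence divided by baseline after thallium stimulus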)
# Details: FluxOR thallium flux fluorescence, at 10 µM; active compounds read high, scaled: buffer 0, activator control 100
row,SMILES,outcome
1,Oc1c(N=NC(=S)Nc2ccccc2F)c2ccccc2n1Cc1cccc(Cl)c1,inactive
2,COC(=O)[C@H](C)NC(=O)Nc1cc(Cl)ccc1C,inactive
3,C=CCNC(=S)NNC(=O)COc1c(Cl)cc(Cl)cc1Cl,inactive
4,Cc1ccc(C(=O)C2=C(O)C(=O)N(CCCN3CCOCC3)C23C(=O)N(C)c2ccccc23)o1 (configuration not stated),inactive
5,Cc1ccc(C(=O)CC(=O)c2ccc(C)cc2O)cc1,inactive
